About 5,400 (1.5%) of roughly 360,000 compounds were called active. Shown is part of a subset that was picked to be rich in actives. A number with no mark means an inactive call.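 The calls were made as follows: active = inhibition above a per-plate cutoff, the mean inhibition of test compounds on that plate plus 3 SD (cut at about 49% in these data); inactive = the rest.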

This test deals with Trace amine-associated receptor 1 (Homo sapiens) (UniProt Q96RJ0). The experiment in a line: human TAAR1 antagonists, primary screen, Fluo-8 calcium fluorescence, CHO RD-HGA16 cells (AID 624466).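 Also: 0% = DMSO plus EC80 beta-PEA response and 100% = DMSO alone without agonist.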 As to conditions: CHO RD-HGA16 TAAR1, Fluo-8 calcium fluorescence, antagonist; at 3 µM; hits give high values. A digest of the protocol: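 Test system – hTAAR1-expressing CHO RD-HGA16 cells, Gα16-coupled · Reagent – β-PEA at EC80 concentration, post-compound challenge · Compound dosing – 3 µM, single point · Timing – 140 s kinetic read after compound, 140 s after agonist · Detection – Fluo-8 intracellular calcium dye fluorescence, real-time kinetic reads · Control set – DMSO and EC80 PEA controls · Repeats – n of 1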
Chain of Trace amine-associated receptor 1 (Homo sapiens) (Q96RJ0 whole entry, looked up, the tested form may be a part): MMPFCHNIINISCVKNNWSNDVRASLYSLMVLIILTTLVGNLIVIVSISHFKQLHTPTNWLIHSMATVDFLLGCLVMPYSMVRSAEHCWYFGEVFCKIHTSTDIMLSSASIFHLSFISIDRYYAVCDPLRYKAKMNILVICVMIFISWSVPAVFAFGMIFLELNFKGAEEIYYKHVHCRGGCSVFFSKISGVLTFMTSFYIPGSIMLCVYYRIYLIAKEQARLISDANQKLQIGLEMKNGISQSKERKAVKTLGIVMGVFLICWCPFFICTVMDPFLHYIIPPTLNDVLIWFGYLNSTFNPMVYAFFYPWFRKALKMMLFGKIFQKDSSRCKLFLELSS
As for `COCCCNC(=O)C[C@H]1C[C@@]2(C(=O)OC)C(=C[C@H](C(C)(C)C)O[C@@H]2C)N(Cc2ccc3c(c2)OCO3)C1=O`, the inhibition (as a rule, the change of the read-out against control, counted positive when it falls) is -10.8%.

For the compound `CCc1nc2oc3ccccc3c(=O)c2c(=O)n1Cc1ccc(OC)cc1`, the inhibition was 3.24%.

Consider `CC(C)Oc1cc(F)ccc1-c1cc(C(=O)Nc2ccc(F)cc2)[nH]n1`, for which the inhibition is 68.5% (active). Regarding `O=C(O)/C=C\C(=O)Nc1ccc(OCc2ccccc2)cc1`, the inhibition is 4.01%.

As to `COc1ccccc1Cc1c(-c2ccc(F)cc2)nc2ccc(C)cn12`, the inhibition is -18.1%. Consider `Nc1c(C(=O)c2cccs2)sc2nsc(SCCN3CCCCC3)c12`, for which the inhibition was 61.2% (active). Turning to `Cc1cc(C)n2nc(C(=O)Oc3ccc4c(c3)OCO4)nc2n1`, the inhibition was 2.03%. As for `CCC(=O)c1ccc(OCC(O)CN2CCN(c3cccc(C(F)(F)F)c3)CC2)cc1` (centres undefined), the inhibition is 19.9%. `COC(=O)C1=C(C)N(Cc2ccccc2C(F)(F)F)C(=NCc2ccc(OC)cc2)NC1c1cccc(C(F)(F)F)c1` (centres undefined): the inhibition is 4.48%. Regarding `CSCCC(NC(=O)COc1ccccc1)C(=O)OCC(=O)c1cc2ccccc2o1` (centres undefined), the inhibition was 50% (active). For `CN(C)S(=O)(=O)c1cccc(NC(=O)COC(=O)C2(c3ccccc3F)CCCC2)c1`, the inhibition is 62.5% (active).

Take `Cn1nccc1C(=O)NC1CCCc2c1cnn2-c1ccc(F)cc1F` (centres undefined): the inhibition was 4.98%.

For `CCN(CC(=O)Nc1ccc(NC(C)=O)cc1)C(=O)CSC(=S)N1CCCC1`, the inhibition is 14.2%. For `Cc1ccc(C(=O)NCC(=O)OCc2nnc(-c3ccccc3)o2)cc1`, the inhibition is -15.8%.

Regarding `CN(CCc1ccccn1)C1CCCN(S(=O)(=O)c2ccccc2Cl)C1` (centres undefined), the inhibition was -19.7%. For `O=C(NC1CCCCC1)C(c1cc2ccccc2o1)n1c(=O)c(-c2ccco2)nc2ccccc21` (centres undefined), the inhibition was -22.4%. With `CCN(CC)Cc1c(C(=O)N/N=C/c2cccc(OCc3ccc(F)cc3)c2)nnn1-c1nonc1N` the figure was -24.4%; with `CCCOc1ccc(F)cc1-c1cc(C(=O)Nc2ccc(F)cc2)[nH]n1`, 15.5%. Turning to `Cc1ccc(CNC(=O)c2cc(-c3ccccc3C)n(CC3CC(c4cccc([N+](=O)[O-])c4)=NO3)n2)cc1` (centres undefined), the inhibition was 7.96%. Consider `C[C@@H]1ON(C)[C@H]2C[C@H]3c4cc(N5CCOCC5)ccc4CCN3C[C@@H]12`, for which the inhibition is -3.17%. With `O=C(/C=C/c1ccco1)Nc1ccc(Oc2ccccc2)cc1`, the inhibition was 52.3% (active). With `C=CC[C@]12C[C@@]3(O[C@H](c4ccc(C(F)(F)F)cc4)N=C3C[C@H](c3ccc(OC)cc3)[C@H]1C)N(C1CCN(Cc3ccccc3)CC1)C2=O` the figure was -52.6%; with `CC(C)(C)c1ccc(SCCc2ccncc2)cc1`, 49.2% (active); with `Cc1cc(C)c2cc(C#N)c(N3CCNCC3)nc2c1`, 76.6% (active). With `O=C(NCCN1CCOCC1)/C(=C/c1ccc(F)cc1)NC(=O)c1ccccc1` the figure was 1.45%. As to `OC(CNCCc1ccc(Cl)cc1Cl)COc1ccccc1` (centres undefined), the inhibition was 52.8% (active). Turning to `COc1ccc(S(=O)(=O)N2CCOC2CNC(=O)C(=O)NCc2ccncc2)cc1C` (centres undefined), the inhibition is -15.9%. With `CCCCn1nnnc1C(c1cc2ccccc2o1)N(C)Cc1ccc(Cl)c(Cl)c1` (centres undefined) the figure was -19.1%; with `O=C(CC[C@H]1O[C@@H](n2ccc(=O)[nH]c2=O)[C@H](O)[C@@H]1O)N[C@H](Cc1ccccc1)C(=O)NCCCN1CCCC1=O`, -13.5%; with `CN(Cc1ccccc1)C(=O)[C@@H]1CCCN1C(=O)[C@@H]1CCCN1C(=O)c1c(F)cccc1F`, -1.21%. Under `CN(c1ccccc1)S(=O)(=O)c1cc(C(=O)N2CCN(c3ncccn3)CC2)ccc1Cl` stands 42.5%; under `Cc1cc(OCc2ccc(C(=O)Nc3ccc(C(=O)O)cc3)o2)ccc1Cl`, 50.2% (active). Under `COc1cccc(CNc2nc(NCc3cccs3)nc3ccsc23)c1` stands 76.6% (active); under `CC1(C(=O)NCc2ccccc2)CSCC(=O)N1CCCN1CCOCC1` (centres undefined), -18.5%; under `CN1C(=O)C2CC(O)C(SC3CC4C(=O)N(C)C(=O)C4CC3O)CC2C1=O` (centres undefined), 2.98%. On to `CN(C(=O)CN1C(=O)NC(C)(CCc2ccccc2)C1=O)c1ccccc1` (centres undefined), for which the inhibition is 9.09%.

`COc1cccc(NC(=O)COC(=O)/C=C/c2ccco2)c1`: the inhibition is -14.3%.

`CCCCC[C@H](C)N1C[C@@H](COCc2ccccc2)Oc2cc(N3CC[C@@H](N(C)C)C3)ccc2S1(=O)=O`: the inhibition was -6.02%. With `O=C(C[C@H]1CC[C@@H](NC(=O)c2ccncc2)[C@@H](CO)O1)NCC1CC1` the figure was -5.86%. Under `Cc1cc(OCC(=O)NC2CCN(C)CC2)ccc1[N+](=O)[O-]` stands -21.6%. Turning to `COc1ccc(-c2ccc(CN3C(CC(C)C)C(=O)N(Cc4cn(CC5CCCCC5)nn4)CCS3(=O)=O)cc2)cc1` (centres undefined), the inhibition is -8.03%. With `Cc1ccc(N(C(=O)CC2NC(=O)NC2=O)C2(C(=O)NC3CCCC3)CCCCC2)cc1` (centres undefined) the figure was -7.81%; with `C=CCN=C1NC(c2ccccc2)C(C(=O)OC)=C(C)N1Cc1ccc(C(F)(F)F)cc1` (centres undefined), 31.4%. Under `Cc1ccc2nc(-c3ccncc3)cc(C(=O)Nc3ccc(OC(F)F)cc3)c2c1` stands -4.36%. As for `CCCCNc1ccc(C(=O)Nc2cccc(C)n2)cc1[N+](=O)[O-]`, the inhibition is 24.1%.

Take `CCCN1C(=O)c2[nH]nc(-c3ccccc3)c2C1c1ccccc1` (centres undefined): the inhibition was -18.5%. As to `CC1(C)OC(=O)C2=C(C[C@@H](C3CC3)O[C@H]2CCc2cccc(Cl)c2)O1`, the inhibition is -4.58%. With `CCc1ccc(NC(=O)C(=O)N/N=C(\C)CC(=O)NCCOC)cc1` the figure was -6%; with `O=C(N/N=C/c1ccccc1O)/C(=C/c1ccccc1)CCO`, 12.2%; with `COc1ccc(Cl)cc1N(CC(=O)N/N=C/c1ccc(OCC(N)=O)cc1)S(C)(=O)=O`, 6.35%.

Consider `COc1cccc(C(=O)NCCS(=O)(=O)NCC2CCCO2)c1` (centres undefined), for which the inhibition is 4.1%. Under `O=C(C(=O)N1CCN(c2ccccc2)CC1)c1ccc2c(c1)OCO2` stands -15%; under `Cc1cc(SCC(=O)c2ccccc2)nc(SCC(=O)c2ccccc2)n1`, 51.6% (active); under `CC(C)(O)C1=C[N+](=O)CC=C1`, 2.41%.

Source of the values: PubChem BioAssay AID624466 (The Scripps Research Institute Molecular Screening Center, 2012).
